These results are taken from ChEMBL document CHEMBL5113451, “Discovery of 2-thiobenzimidazoles as noncovalent inhibitors of SARS-CoV-2 main protease” (Bioorg Med Chem Lett, 2022).

Each structure is given as a SMILES string.

The first experiment addresses Replicase polyprotein 1ab (Severe acute respiratory syndrome coronavirus 2) (UniProt P0DTD1). In words: Inhibition of His6-tagged SARS-CoV-2 main protease expressed in Escherichia coli BL21 (DE3) assessed as residual enzyme activity using DABCYL-KTSAVLQ1SGFRKM-E(EDANS)-NH2 as substrate at 50 uM preincubated for 15 mins followed by substrate addition by FRET analysis. The procedure, abridged: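 Compound at 50 µM preincubated 15 min at 30 °C before dabcyl-edans peptide added. Fluorescence read every 90 s for about 2.5 h, baseline subtracted.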
Take `O=C(CSc1nc2cc(Cl)ccc2n1Cc1ccccc1)N1CCNC1=O`: the Activity was 50%.
Turning to `COCCn1c(C(=O)NCC(O)c2ccccc2)nc2ccccc2c1=O` (configuration not stated), the Activity is 50%.

A further experiment deals with T1, Replicase polyprotein 1ab (Severe acute respiratory syndrome coronavirus 2, UniProt P0DTD1). In words: Inhibition of His6-tagged SARS-CoV-2 main protease expressed in Escherichia coli BL21 (DE3) using DABCYL-KTSAVLQ1SGFRKM-E(EDANS)-NH2 as substrate preincubated for 15 mins followed by substrate addition by FRET analysis. The procedure, abridged:
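Inhibitor preincubated 15 min at 30 °C, then dabcyl-edans substrate added. Fluorescence followed at 90 s intervals. […] Three independent experiments.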
Turning to `O=C(CSc1nc2cc(Cl)ccc2n1Cc1ccccc1)N1CCOC1=O`, inhibition was half-maximal at 62.2 µM (IC50).
Same read-out and setting: the value for `O=C(CSc1nc2cc(Cl)ccc2n1Cc1ccccc1)N1CCNC1=O` was 24.2 µM; that for `O=C1NCCN1C(=O)C(Cc1ccccc1)Sc1nc2cc(Cl)ccc2n1Cc1ccccc1` (configuration not stated) was 29.9 µM; that for `O=C1OCCN1C(=O)C(Cc1ccco1)Sc1nc2cc(Cl)c(O)cc2n1Cc1ccccc1` (configuration not stated) was 46.1 µM.
On to `COc1cc2c(cc1Cl)nc(SC(Cc1ccco1)C(=O)N1CCOC1=O)n2Cc1ccccc1` (configuration not stated), for which the IC50 (usually the point on the concentration scale where inhibition reaches its midpoint) was determined as 27.7 µM.
`O=C(CSc1nc2cc(Cl)c(O)cc2n1Cc1ccccc1)N1CCOC1=O`: the half-maximal inhibitory concentration (IC50) is 35.8 µM.
Take `O=C1OCCN1C(=O)C(Cc1ccccc1)Sc1nc2cc(Cl)ccc2n1Cc1ccccc1` (configuration not stated): 26.7 µM corresponded to half-maximal inhibition (IC50).
`Cc1ccc2c(c1)nc(SC(Cc1ccccc1)C(=O)N1CCNC1=O)n2Cc1ccccc1` (configuration not stated) registered an IC50 of 32.4 µM.
`O=C1OCCN1C(=O)C(Cc1ccco1)Sc1nc2ccc(Cl)cc2n1Cc1ccccc1` (configuration not stated) came in with an IC50 of 52.9 µM.
Same read-out and setting: the value for `COc1cc2c(cc1Cl)nc(SCC(=O)N1CCOC1=O)n2Cc1ccccc1` was 52.5 µM; that for `Cc1ccc2c(c1)nc(SC(Cc1ccccc1)C(=O)N1CCOC1=O)n2Cc1ccccc1` (configuration not stated) was 36.5 µM.
As to `CC(C)(C)c1ccc2c(c1)nc(SC(Cc1ccccc1)C(=O)N1CCOC1=O)n2Cc1ccccc1` (configuration not stated), the IC50 is 29.5 µM.
On the same count and under the same terms, then `O=C1OCCN1C(=O)C(Cc1ccco1)Sc1nc2ccc(O)cc2n1Cc1ccccc1` (configuration not stated), with 55.8 µM.
Still for that read-out and setting: the value for `O=C1OCCN1C(=O)C(Cc1ccco1)Sc1nc2cc(Cl)ccc2n1Cc1ccccc1` (configuration not stated) was 14.9 µM.
As for `O=C(CSc1nc2cc(Cl)c(Cl)cc2n1Cc1ccccc1)N1CCOC1=O`, the IC50 came out at 29.5 µM.
Consider `O=C1OCCN1C(=O)C(Cc1ccco1)Sc1nc2cc(Cl)c(Cl)cc2n1Cc1ccccc1` (configuration not stated), for which the midpoint of inhibition, the IC50, lay at 30.8 µM.
Regarding `CC(C)(C)c1ccc2c(c1)nc(SCC(=O)N1CCOC1=O)n2Cc1ccccc1`, inhibition was half-maximal at 35.1 µM (IC50).
`COc1ccc2nc(SC(Cc3ccco3)C(=O)N3CCOC3=O)n(Cc3ccccc3)c2c1` (configuration not stated): half-maximal inhibition (IC50) required 53.9 µM.

The next experiment addresses T1, Replicase polyprotein 1ab. In words: Inhibition of His6-tagged SARS-CoV-2 main protease expressed in Escherichia coli BL21 (DE3) using DABCYL-KTSAVLQ1SGFRKM-E(EDANS)-NH2 as substrate preincubated for 15 mins followed by substrate addition in presence of Triton-X by FRET analysis.
Regarding `O=C(CSc1nc2cc(Cl)ccc2n1Cc1ccccc1)N1CCNC1=O`, the concentration for half-maximal inhibition (IC50) is 24.2 µM.
For the compound `COCCn1c(C(=O)NCC(O)c2ccccc2)nc2ccccc2c1=O` (configuration not stated), the IC50 was 54 µM.
